In ChEMBL document CHEMBL2150863, “Synthesis pharmacological evaluation and docking studies of pyrimidine derivatives” (Eur J Med Chem, 2012):
In brackets after ≈: the same amount, converted by molar mass.

How the values were obtained:
Rattus norvegicus [1] = assay: Antiinflammatory activity in rat assessed as inhibition of carrageenan-induced paw edema at 10 mg/kg, po administered 30 mins prior to carrageenan-challenge after 1 hr relative to vehicle-treated control; format: functional
Outline: (§1)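 Rats of 150–200 g, six per group. Oral dosing at 10 mg/kg as a suspension; controls receive 1% carboxymethylcellulose. After 30 min, 0.1 mL of 1% w/v carrageenan is injected into the left hind paw. Paw volume is measured by mercury displacement. Inhibition = (1 − Vt/Vc) × 100 from edema volumes; mean ± SEM.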

Rattus norvegicus [2] = assay: Antiinflammatory activity in rat assessed as inhibition of carrageenan-induced paw edema at 10 mg/kg, po administered 30 mins prior to carrageenan-challenge after 2 hrs relative to vehicle-treated control; format: functional; outline: as §1
Rattus norvegicus [3] = assay: Antiinflammatory activity in rat assessed as inhibition of carrageenan-induced paw edema at 10 mg/kg, po administered 30 mins prior to carrageenan-challenge after 3 hrs relative to vehicle-treated control; format: functional; outline: as §1
Rattus norvegicus [4] = assay: Antiinflammatory activity in rat assessed as inhibition of carrageenan-induced paw edema at 10 mg/kg, po administered 30 mins prior to carrageenan-challenge after 4 hrs relative to vehicle-treated control; format: functional; outline: as §1
Mus musculus = assay: Analgesic activity in mouse assessed as inhibition of acetic-acid induced writhing at 10 mg/kg administered 15 mins prior to acetic acid-challenge measured for 15 mins relative to vehicle-treated control; format: functional
Outline: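 Mice, at least six per group. Test compounds given at 10 mg/kg; acetic acid solution given 15 min later. Writhing is scored as abdominal contractions, trunk twists and hind-limb extensions. Percent inhibition of pain = (1 − Vt/Vc) × 100, where Vt and Vc are mean writhing counts in the treated and control groups.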

Escherichia coli = assay: Antibacterial activity against Escherichia coli MTCC 4351 after 24 hrs by tube dilution method; format: functional; conditions: MTCC 4351, 24 h
Outline: (§2)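 Tube dilution in Mueller-Hinton broth at pH 7.4. Two-fold serial dilutions from 1000 to 0.97 in 10% DMSO, with a DMSO-only inoculated control. Inoculum matched visually to a McFarland standard of about 1.5 × 10⁸ cells/mL. Incubation at 37 ± 1 °C for 24 h. MIC is the lowest concentration giving no growth; duplicate determinations, averaged.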

Pseudomonas aeruginosa = assay: Antibacterial activity against Pseudomonas aeruginosa MTCC 424 after 24 hrs by tube dilution method; format: functional; conditions: MTCC 424, 24 h; outline: as §2
Bacillus subtilis = assay: Antibacterial activity against Bacillus subtilis MTCC 441 after 24 hrs by tube dilution method; format: functional; conditions: MTCC 441, 24 h; outline: as §2
Staphylococcus aureus = assay: Antibacterial activity against Staphylococcus aureus MTCC 3160 after 24 hrs by tube dilution method; format: functional; conditions: MTCC 3160, 24 h; outline: as §2
Aspergillus niger = assay: Antifungal activity against Aspergillus niger MTCC 282 after 48 hrs by tube dilution method; format: functional; conditions: MTCC 282, 48 h
Outline: (§3)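 Tube dilution in Sabouraud dextrose broth at pH 7.4. Two-fold serial dilutions from 1000 to 0.97 in 10% DMSO, with a solvent control. Inoculum matched visually to a McFarland standard of about 1.5 × 10⁸ cells/mL. Incubation at 25 ± 1 °C for 48 h. MIC is the tube showing no fungal growth; duplicate determinations, averaged.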

Candida albicans = assay: Antifungal activity against Candida albicans MTCC 183 after 48 hrs by tube dilution method; format: functional; conditions: MTCC 183, 48 h; outline: as §3
Rattus norvegicus [5] = assay: Ulcerogenic activity in Wistar albino rat assessed as ulcer index at 10 mg/kg, ip administered QD for 3 days; format: toxicity, organism-based; parameters: dose 10 mg/kg, route intraperitoneal; conditions: in vivo, 72 h
Outline: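 Wistar rats of either sex, 150–200 g, six per group. Given 10 mg/kg ip once daily for 3 days; controls receive 10% v/v Tween 80. Fasted 36 h, then pylorus ligated on day 4. Killed 4 h after ligation; stomach opened along the greater curvature and ulcer index scored; mean ± SEM.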

SMILES	inhibition in vivo at 10 mg/kg (Rattus norvegicus [1]) [%]	inhibition in vivo at 10 mg/kg (Rattus norvegicus [2]) [%]	inhibition in vivo at 10 mg/kg (Rattus norvegicus [3]) [%]	inhibition in vivo at 10 mg/kg (Rattus norvegicus [4]) [%]	inhibition in vivo at 10 mg/kg (Mus musculus) [%]	MIC (Escherichia coli) [µg/mL]	MIC (Pseudomonas aeruginosa) [µg/mL]	MIC (Bacillus subtilis) [µg/mL]	MIC (Staphylococcus aureus) [µg/mL]	MIC (Aspergillus niger) [µg/mL]	MIC (Candida albicans) [µg/mL]	UI (Rattus norvegicus [5])
O=C1N=C(C2C(=O)c3ccccc3C2=O)CC(c2ccccc2)N1 (stereo not given)	20	33	21	11	31	62.5 (≈ 196 µM)	125 (≈ 393 µM)	250 (≈ 785 µM)	125 (≈ 393 µM)	500 (≈ 1570 µM)	500 (≈ 1570 µM)	–
O=C1N=C(C2C(=O)c3ccccc3C2=O)CC(c2ccccc2[N+](=O)[O-])N1 (stereo not given)	11	30	26	32	35	31.2 (≈ 85.9 µM)	250 (≈ 688 µM)	250 (≈ 688 µM)	125 (≈ 344 µM)	500 (≈ 1380 µM)	500 (≈ 1380 µM)	–
O=C1N=C(C2C(=O)c3ccccc3C2=O)CC(c2cccc([N+](=O)[O-])c2)N1 (stereo not given)	27	36	21	12	36	250 (≈ 688 µM)	250 (≈ 688 µM)	250 (≈ 688 µM)	125 (≈ 344 µM)	125 (≈ 344 µM)	500 (≈ 1380 µM)	–
O=C1N=C(C2C(=O)c3ccccc3C2=O)CC(c2ccc([N+](=O)[O-])cc2)N1 (stereo not given)	16	26	19	18	38	500 (≈ 1380 µM)	250 (≈ 688 µM)	250 (≈ 688 µM)	125 (≈ 344 µM)	500 (≈ 1380 µM)	500 (≈ 1380 µM)	–
O=C1N=C(C2C(=O)c3ccccc3C2=O)CC(c2ccc(Cl)cc2)N1 (stereo not given)	15	19	31	34	44	125 (≈ 354 µM)	62.5 (≈ 177 µM)	31.2 (≈ 88.4 µM)	125 (≈ 354 µM)	125 (≈ 354 µM)	125 (≈ 354 µM)	1.28
CN(C)c1ccc(C2CC(C3C(=O)c4ccccc4C3=O)=NC(=O)N2)cc1 (stereo not given)	15	29	20	16	52	125 (≈ 346 µM)	62.5 (≈ 173 µM)	125 (≈ 346 µM)	125 (≈ 346 µM)	500 (≈ 1380 µM)	500 (≈ 1380 µM)	–
COc1ccc(C2CC(C3C(=O)c4ccccc4C3=O)=NC(=O)N2)cc1 (stereo not given)	22	21	22	10	31	250 (≈ 718 µM)	250 (≈ 718 µM)	125 (≈ 359 µM)	500 (≈ 1440 µM)	250 (≈ 718 µM)	250 (≈ 718 µM)	–
O=C1N=C(C2C(=O)c3ccccc3C2=O)CC(c2ccco2)N1 (stereo not given)	18	25	20	7	25	31.2 (≈ 101 µM)	500 (≈ 1620 µM)	31.2 (≈ 101 µM)	62.5 (≈ 203 µM)	62.5 (≈ 203 µM)	62.5 (≈ 203 µM)	–
O=C1N=C(C2C(=O)c3ccccc3C2=O)CC(/C=C/c2ccccc2)N1 (stereo not given)	17	32	18	16	16	125 (≈ 363 µM)	250 (≈ 726 µM)	125 (≈ 363 µM)	62.5 (≈ 181 µM)	250 (≈ 726 µM)	250 (≈ 726 µM)	–
O=C1N=C(C2C(=O)c3ccccc3C2=O)CC(c2ccccc2O)N1 (stereo not given)	24	22	19	16	37	500 (≈ 1500 µM)	125 (≈ 374 µM)	250 (≈ 748 µM)	125 (≈ 374 µM)	500 (≈ 1500 µM)	250 (≈ 748 µM)	–
O=C1N=C(C2C(=O)c3ccccc3C2=O)CC(c2c[nH]c3ccccc23)N1 (stereo not given)	19	21	12	12	21	250 (≈ 700 µM)	125 (≈ 350 µM)	250 (≈ 700 µM)	250 (≈ 700 µM)	125 (≈ 350 µM)	500 (≈ 1400 µM)	–
COc1cc(C2CC(C3C(=O)c4ccccc4C3=O)=NC(=O)N2)ccc1O (stereo not given)	20	33	26	11	28	500 (≈ 1370 µM)	250 (≈ 686 µM)	250 (≈ 686 µM)	125 (≈ 343 µM)	125 (≈ 343 µM)	250 (≈ 686 µM)	–
CC1(C)S[C@@H]2[C@H](NC(=O)[C@H](N)c3ccccc3)C(=O)N2[C@H]1C(=O)O [AMPICILLIN]	–	–	–	–	–	3.9 (≈ 11.2 µM)	3.9 (≈ 11.2 µM)	3.9 (≈ 11.2 µM)	3.9 (≈ 11.2 µM)	–	–	–
OC(Cn1cncn1)(Cn1cncn1)c1ccc(F)cc1F [FLUCONAZOLE]	–	–	–	–	–	–	–	–	–	7.8 (≈ 25.5 µM)	7.8 (≈ 25.5 µM)	–
COc1ccc2c(c1)c(CC(=O)O)c(C)n2C(=O)c1ccc(Cl)cc1 [INDOMETHACIN]	23	48	39	34	55	–	–	–	–	–	–	1.7
